Experimental data published in ChEMBL document CHEMBL1156517, “Targeting thyroid hormone receptor-beta agonists to the liver reduces cholesterol and triglycerides and improves the therapeutic index” (Proc Natl Acad Sci U S A, 2007).

How the values were obtained:
Design in all cases: dose 5 mg/kg, route oral
Details in all cases: in vivo
[1] = Biodistribution in Sprague-Dawley rat cervical lymph node at 5 mg/kg, po after 3 hrs; type: ADME, organism-based
How it was run: (§1)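 Male SD rats (n = 4 per group) were dosed orally with [¹⁴C]-labelled prodrug at 5 mg/kg. Animals were killed 3 or 24 h after dosing. Harvested tissues, blood and plasma were processed and analysed directly for radioactivity by liquid scintillation counting.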

[2] = Biodistribution in Sprague-Dawley rat cervical lymph node at 5 mg/kg, po after 24 hrs; type: ADME, organism-based; how it was run: as §1
Thyroid gland [3] = experiment: Biodistribution in Sprague-Dawley rat thyroid at 5 mg/kg, po after 3 hrs; type: ADME, organism-based
How it was run: (§2)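 Male SD rats (n = 4 per group) were given [¹⁴C]-labelled compound at 5 mg/kg per os. They were killed 3 and 24 h after dosing. Harvested tissues were processed and radioactivity was measured directly by liquid scintillation counting.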

Thyroid gland [4] = experiment: Biodistribution in Sprague-Dawley rat thyroid at 5 mg/kg, po after 24 hrs; type: ADME, organism-based; how it was run: as §2
Testes [5] = experiment: Biodistribution in Sprague-Dawley rat testes at 5 mg/kg, po after 3 hrs; type: ADME, organism-based, Testis; how it was run: as §2
Testes [6] = experiment: Biodistribution in Sprague-Dawley rat testes at 5 mg/kg, po after 24 hrs; type: ADME, organism-based, Testis; how it was run: as §2
[7] = Biodistribution in Sprague-Dawley rat epididymal fat at 5 mg/kg, po after 3 hrs; type: ADME, organism-based, Adipose tissue; how it was run: as §1
[8] = Biodistribution in Sprague-Dawley rat epididymal fat at 5 mg/kg, po after 24 hrs; type: ADME, organism-based, Adipose tissue; how it was run: as §1
[9] = Biodistribution in Sprague-Dawley rat urinary bladder at 5 mg/kg, po after 3 hrs; type: ADME, organism-based; how it was run: as §2
[10] = Biodistribution in Sprague-Dawley rat urinary bladder at 5 mg/kg, po after 24 hrs; type: ADME, organism-based; how it was run: as §2
Prostate gland [11] = experiment: Biodistribution in Sprague-Dawley rat prostate at 5 mg/kg, po after 3 hrs; type: ADME, organism-based; how it was run: as §1
Prostate gland [12] = experiment: Biodistribution in Sprague-Dawley rat prostate at 5 mg/kg, po after 24 hrs; type: ADME, organism-based; how it was run: as §1
Spleen [13] = experiment: Biodistribution in Sprague-Dawley rat spleen at 5 mg/kg, po after 3 hrs; type: ADME, organism-based; how it was run: as §2
Spleen [14] = experiment: Biodistribution in Sprague-Dawley rat spleen at 5 mg/kg, po after 24 hrs; type: ADME, organism-based; how it was run: as §1
Pancreas [15] = experiment: Biodistribution in Sprague-Dawley rat pancreas at 5 mg/kg, po after 3 hrs; type: ADME, organism-based; how it was run: as §1
Pancreas [16] = experiment: Biodistribution in Sprague-Dawley rat pancreas at 5 mg/kg, po after 24 hrs; type: ADME, organism-based; how it was run: as §1
[17] = Biodistribution in Sprague-Dawley rat stomach at 5 mg/kg, po after 3 hrs; type: ADME, organism-based; how it was run: as §2
[18] = Biodistribution in Sprague-Dawley rat stomach at 5 mg/kg, po after 24 hrs; type: ADME, organism-based; how it was run: as §2
[19] = Biodistribution in Sprague-Dawley rat stomach C&W at 5 mg/kg, po after 3 hrs; type: ADME, organism-based; how it was run: as §2
[20] = Biodistribution in Sprague-Dawley rat stomach C&W at 5 mg/kg, po after 24 hrs; type: ADME, organism-based; how it was run: as §2
[21] = Biodistribution in Sprague-Dawley rat mesenteric lymph at 5 mg/kg, po after 3 hrs; type: ADME, organism-based, Mesenteric lymph node; how it was run: as §1
[22] = Biodistribution in Sprague-Dawley rat mesenteric lymph at 5 mg/kg, po after 24 hrs; type: ADME, organism-based, Mesenteric lymph node; how it was run: as §1
[23] = Biodistribution in Sprague-Dawley rat small intestine at 5 mg/kg, po after 3 hrs; type: ADME, organism-based; how it was run: as §1
[24] = Biodistribution in Sprague-Dawley rat small intestine at 5 mg/kg, po after 24 hrs; type: ADME, organism-based; how it was run: as §1
[25] = Biodistribution in Sprague-Dawley rat small intestine C&W at 5 mg/kg, po after 3 hrs; type: ADME, organism-based; how it was run: as §1
[26] = Biodistribution in Sprague-Dawley rat small intestine C&W at 5 mg/kg, po after 24 hrs; type: ADME, organism-based; how it was run: as §1
[27] = Biodistribution in Sprague-Dawley rat large intestine at 5 mg/kg, po after 3 hrs; type: ADME, organism-based
How it was run: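 Male SD rats (n = 4 per group) were given a single oral dose of [¹⁴C]-labelled prodrug at 5 mg/kg. They were killed at 3 and 24 h after dosing. Harvested tissues were processed and analysed directly by liquid scintillation counting to give tissue radioactivity concentrations.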

[28] = Biodistribution in Sprague-Dawley rat large intestine at 5 mg/kg, po after 24 hrs; type: ADME, organism-based; how it was run: as §1
[29] = Biodistribution in Sprague-Dawley rat large intestine C&W at 5 mg/kg, po after 3 hrs; type: ADME, organism-based; how it was run: as §1
[30] = Biodistribution in Sprague-Dawley rat large intestine C&W at 5 mg/kg, po after 24 hrs; type: ADME, organism-based; how it was run: as §1
Liver [31] = experiment: Biodistribution in Sprague-Dawley rat liver at 5 mg/kg, po after 3 hrs; type: ADME, organism-based; how it was run: as §1
Liver [32] = experiment: Biodistribution in Sprague-Dawley rat liver at 5 mg/kg, po after 24 hrs; type: ADME, organism-based; how it was run: as §1
Adrenal gland [33] = experiment: Biodistribution in Sprague-Dawley rat adrenal gland at 5 mg/kg, po after 3 hrs; type: ADME, organism-based; how it was run: as §1
Adrenal gland [34] = experiment: Biodistribution in Sprague-Dawley rat adrenal gland at 5 mg/kg, po after 24 hrs; type: ADME, organism-based; how it was run: as §1
Kidney [35] = experiment: Biodistribution in Sprague-Dawley rat kidney at 5 mg/kg, po after 3 hrs; type: ADME, organism-based; how it was run: as §1
Kidney [36] = experiment: Biodistribution in Sprague-Dawley rat kidney at 5 mg/kg, po after 24 hrs; type: ADME, organism-based; how it was run: as §1
Thymus [37] = experiment: Biodistribution in Sprague-Dawley rat thymus at 5 mg/kg, po after 3 hrs; type: ADME, organism-based; how it was run: as §2
Thymus [38] = experiment: Biodistribution in Sprague-Dawley rat thymus at 5 mg/kg, po after 24 hrs; type: ADME, organism-based; how it was run: as §2
Heart [39] = experiment: Biodistribution in Sprague-Dawley rat heart at 5 mg/kg, po after 3 hrs; type: ADME, organism-based; how it was run: as §1
Heart [40] = experiment: Biodistribution in Sprague-Dawley rat heart at 5 mg/kg, po after 24 hrs; type: ADME, organism-based; how it was run: as §1
Lung [41] = experiment: Biodistribution in Sprague-Dawley rat lung at 5 mg/kg, po after 3 hrs; type: ADME, organism-based; how it was run: as §1
Lung [42] = experiment: Biodistribution in Sprague-Dawley rat lung at 5 mg/kg, po after 24 hrs; type: ADME, organism-based; how it was run: as §1
[43] = Biodistribution in Sprague-Dawley rat bone marrow at 5 mg/kg, po after 3 hrs; type: ADME, organism-based; how it was run: as §1
[44] = Biodistribution in Sprague-Dawley rat bone marrow at 5 mg/kg, po after 24 hrs; type: ADME, organism-based; how it was run: as §1
Muscle tissue [45] = experiment: Biodistribution in Sprague-Dawley rat muscle at 5 mg/kg, po after 3 hrs; type: ADME, organism-based; how it was run: as §1
Muscle tissue [46] = experiment: Biodistribution in Sprague-Dawley rat muscle at 5 mg/kg, po after 24 hrs; type: ADME, organism-based; how it was run: as §1
[47] = Biodistribution in Sprague-Dawley rat eyes at 5 mg/kg, po after 3 hrs; type: ADME, organism-based, Eye; how it was run: as §1
[48] = Biodistribution in Sprague-Dawley rat eyes at 5 mg/kg, po after 24 hrs; type: ADME, organism-based, Eye; how it was run: as §1
Brain [49] = experiment: Biodistribution in Sprague-Dawley rat brain at 5 mg/kg, po after 3 hrs; type: ADME, organism-based; how it was run: as §1
Brain [50] = experiment: Biodistribution in Sprague-Dawley rat brain at 5 mg/kg, po after 24 hrs; type: ADME, organism-based; how it was run: as §1
[51] = Biodistribution in Sprague-Dawley rat pituitary gland at 5 mg/kg, po after 3 hrs; type: ADME, organism-based; how it was run: as §1
[52] = Biodistribution in Sprague-Dawley rat pituitary gland at 5 mg/kg, po after 24 hrs; type: ADME, organism-based; how it was run: as §1
Zone of skin [53] = experiment: Biodistribution in Sprague-Dawley rat skin at 5 mg/kg, po after 3 hrs; type: ADME, organism-based; how it was run: as §1
Zone of skin [54] = experiment: Biodistribution in Sprague-Dawley rat skin at 5 mg/kg, po after 24 hrs; type: ADME, organism-based; how it was run: as §1
Blood [55] = experiment: Biodistribution in Sprague-Dawley rat blood at 5 mg/kg, po after 3 hrs; type: ADME, organism-based; how it was run: as §1
Blood [56] = experiment: Biodistribution in Sprague-Dawley rat blood at 5 mg/kg, po after 24 hrs; type: ADME, organism-based; how it was run: as §1
Plasma [57] = experiment: Biodistribution in Sprague-Dawley rat plasma at 5 mg/kg, po after 3 hrs; type: ADME, organism-based; how it was run: as §1
Plasma [58] = experiment: Biodistribution in Sprague-Dawley rat plasma at 5 mg/kg, po after 24 hrs; type: ADME, organism-based; how it was run: as §1
[59] = Biodistribution in Sprague-Dawley rat femur bone at 5 mg/kg, po after 3 hrs; type: ADME, organism-based, Bone element; how it was run: as §1
[60] = Biodistribution in Sprague-Dawley rat femur bone at 5 mg/kg, po after 24 hrs; type: ADME, organism-based, Bone element; how it was run: as §1

Drug uptake [1]: 0.12 nmol/g
Drug uptake [2]: 0.03 nmol/g
Drug uptake (Thyroid gland [3]): 0.2 nmol/g
Drug uptake (Thyroid gland [4]): 0.03 nmol/g
Drug uptake (Testes [5]): 0.03 nmol/g
Drug uptake (Testes [6]): 0.04 nmol/g
Drug uptake [7]: 0.15 nmol/g
Drug uptake [8]: 0.55 nmol/g
Drug uptake [9]: 0.18 nmol/g
Drug uptake [10]: 0.05 nmol/g
Drug uptake (Prostate gland [11]): 0.12 nmol/g
Drug uptake (Prostate gland [12]): 0.03 nmol/g
Drug uptake (Spleen [13]): 2.57 nmol/g
Drug uptake (Spleen [14]): 0.01 nmol/g
Drug uptake (Pancreas [15]): 0.25 nmol/g
Drug uptake (Pancreas [16]): 0.25 nmol/g
Drug uptake [17]: 76.96 nmol/g
Drug uptake [18]: 0.22 nmol/g
Drug uptake [19]: 24.52 nmol/g
Drug uptake [20]: 0.06 nmol/g
Drug uptake [21]: 16.61 nmol/g
Drug uptake [22]: 0.05 nmol/g
Drug uptake [23]: 28.56 nmol/g
Drug uptake [24]: 0.4 nmol/g
Drug uptake [25]: 39.69 nmol/g
Drug uptake [26]: 0.2 nmol/g
Drug uptake [27]: 1.23 nmol/g
Drug uptake [28]: 0.64 nmol/g
Drug uptake [29]: 4.68 nmol/g
Drug uptake [30]: 2.5 nmol/g
Drug uptake (Liver [31]): 6.67 nmol/g
Drug uptake (Liver [32]): 3.67 nmol/g
Drug uptake (Adrenal gland [33]): 0.77 nmol/g
Drug uptake (Adrenal gland [34]): 0.09 nmol/g
Drug uptake (Kidney [35]): 0.48 nmol/g
Drug uptake (Kidney [36]): 0.14 nmol/g
Drug uptake (Thymus [37]): 0.09 nmol/g
Drug uptake (Thymus [38]): 0.01 nmol/g
Drug uptake (Heart [39]): 0.36 nmol/g
Drug uptake (Heart [40]): 0.05 nmol/g
Drug uptake (Lung [41]): 0.31 nmol/g
Drug uptake (Lung [42]): 0.04 nmol/g
Drug uptake [43]: 0.06 nmol/g
Drug uptake [44]: 0.01 nmol/g
Drug uptake (Muscle tissue [45]): 0.07 nmol/g
Drug uptake (Muscle tissue [46]): 0.01 nmol/g
Drug uptake [47]: 0.04 nmol/g
Drug uptake [48]: 0.01 nmol/g
Drug uptake (Brain [49]): 0.03 nmol/g
Drug uptake (Brain [50]): 0.01 nmol/g
Drug uptake [51]: 0.09 nmol/g
Drug uptake [52]: 0.02 nmol/g
Drug uptake (Zone of skin [53]): 0.08 nmol/g
Drug uptake (Zone of skin [54]): 0.15 nmol/g
Drug uptake (Blood [55]): 0.12 nmol/g
Drug uptake (Blood [56]): 0.05 nmol/g
Drug uptake (Plasma [57]): 0.15 nmol/g
Drug uptake (Plasma [58]): 0.05 nmol/g
Drug uptake [59]: 0.14 nmol/g
Drug uptake [60]: 0.02 nmol/g
Structure (SMILES): Cc1cc(OCP2(=O)OCC[C@@H](c3cccc(Cl)c3)O2)cc([14CH3])c1Cc1ccc(O)c(C(C)C)c1 (stereo not given in full)
